# CHRM4 antagonist: blocks acetylcholine activation of human M4 receptor | CHO-hM4 cells, ACh EC80, Fluo-8 calcium fluorescence | inhibition, % at 3 µM | hit rate 0.73% among 360,000 | AID 624125;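 active = inhibition above its plate's cutoff, the mean inhibition of sample wells plus 3 SD, cut at about 27% in these data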;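 also: 0% = acetylcholine EC80 with DMSO and 100% = DMSO without agonist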
# Target sequence (P08173 whole entry, looked up): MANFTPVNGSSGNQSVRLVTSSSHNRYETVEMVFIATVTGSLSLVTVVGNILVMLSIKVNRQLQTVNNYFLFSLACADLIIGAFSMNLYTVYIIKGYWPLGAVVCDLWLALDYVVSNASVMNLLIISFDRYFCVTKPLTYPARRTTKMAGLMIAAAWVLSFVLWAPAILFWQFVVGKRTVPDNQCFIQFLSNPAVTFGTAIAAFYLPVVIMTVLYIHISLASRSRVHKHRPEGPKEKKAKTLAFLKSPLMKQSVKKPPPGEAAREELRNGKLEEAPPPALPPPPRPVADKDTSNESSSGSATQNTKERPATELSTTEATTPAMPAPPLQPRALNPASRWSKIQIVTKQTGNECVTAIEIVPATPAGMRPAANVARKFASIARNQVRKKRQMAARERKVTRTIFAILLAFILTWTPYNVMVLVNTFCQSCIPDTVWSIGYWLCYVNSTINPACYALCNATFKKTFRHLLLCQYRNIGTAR
# CHRM4 PAM: potentiates acetylcholine response at human M4 receptor. P08173. CHO-K1 hM4/Gqi5, Fluo-8 calcium fluorescence, ACh EC20; 0% = ACh EC20, 100% = maximal ACh. activation, % at 3 µM. hit rate 0.4% among 360,000;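 active = activation above its plate's cutoff, the mean activation of sample wells plus 3 SD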
# M5 PAM: CHRM5 positive allosteric modulation; P08912; AID 624038; hit rate 0.3% among 360,000; CHO-K1 hM5, Fluo-8 calcium, ACh EC20 PAM; 0% = ACh EC20, 100% = ACh EC100; activation, % at 3 µM;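 active = activation above the run cutoff, the mean activation of all test compounds plus 3 SD, cut at about 18% in these data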
#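 system = human M5 receptor in CHO-K1 cells | compound = one concentration, 3 µM final (nominal) | schedule = Post-acetylcholine fluorescence recording 140 s | signal = Fluo-8 calcium dye fluorescence, kinetic read | benchmarks = low control EC20 acetylcholine (0%), high control EC100 acetylcholine (100%) | repeats = singlicate, one well per test compound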
# M5 antag: CHRM5 antagonism in calcium assay; CHO-hM5 cells, Fluo-8 calcium fluorescence, ACh EC80; AID 624040; hit rate 0.59% among 360,000; inhibition, % at 3 µM;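 active = inhibition above a per-plate cutoff, the mean of that plate's test compounds plus 3 SD, cut at about 27% in these data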;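 also: 0% = acetylcholine EC80 with DMSO and 100% = DMSO without agonist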
# M4 ag: CHRM4 agonism in calcium assay. CHO-K1 hM4/Gqi5, Fluo-8 calcium fluorescence; vehicle 0%, full acetylcholine response 100%. activation, % at 3 µM. hit rate 0.14% among 360,000. AID 624127;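 active = activation above the run mean over all test wells plus 3 SD, cut at about 32% in these data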;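 also: peak over basal fluorescence ratio per well then scaled between controls; 0% = DMSO wells and 100% = acetylcholine at EC100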
# CHRM5 agonist: agonists of human muscarinic M5 receptor (CHRM5); P08912; CHO-K1 hM5 cells, Fluo-8 calcium fluorescence; 0% DMSO wells, 100% maximal acetylcholine response; activation, % at 3 µM; hit rate 0.19% among 360,000; AID 624037;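 active = activation above the run's mean over test compounds plus 3 SD, cut at about 23% in these data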;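 also: signal is peak over basal fluorescence ratio across the kinetic read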
# * hit, by the source's call; ! = not confirmed by another sample. Only some compounds are listed: those with a hit (about 1.9% of all), similar ones and a draw of the others.
SMILES,CHRM4 antagonist,CHRM4 PAM,M5 PAM,M5 antag,M4 ag,CHRM5 agonist
Cc1ccc(NC(=O)C2CCCN(C(=O)c3ccc(Cl)cc3)C2)cc1S(=O)(=O)N1CCOCC1 (stereo not drawn),-4,-8,-7,10,12,3
CC(CN1CCOCC1)OC(=O)C(C)(c1ccccc1)c1ccccc1 (stereo not drawn),-12,2,-20,9,0,-14
CN1CCN(C2Cc3ccc(F)cc3Sc3cc(F)c(Cl)cc32)CC1 (stereo not drawn),24,-12,-20,10,10,-15
COc1ccc(CCNC(=O)c2ccc(CN3CCC(Cc4ccccc4)CC3)cc2)cc1,-5,-10,-8,5,4,-7
CC1(c2ccccc2)NC(=O)N(CC(=O)NCC2CCCO2)C1=O (stereo not drawn),-8,6,-13,27,1,-1
CC(C)(C)C(=O)CC1(O)C(=O)N(Cc2ccc(Cl)cc2)c2ccccc21 (stereo not drawn),10,38*,-2,-6,3,3
COC(=O)c1cc(C)sc1NC(=O)CN1CCN(C(=O)C2CCCO2)CC1 (stereo not drawn),0,3,8,-15,2,-1
CN(C)c1ccc(C2CC(=O)C=C(Nc3ccccc3N)C2)cc1 (stereo not drawn),5,-8,-12,7,2,3
COc1ccc(-c2csc(NC(=O)c3ccccc3NS(=O)(=O)c3ccc(C)cc3)n2)cc1,19,-28,-19,33*,13,2
CCN(CC(=O)NCc1cccs1)c1ccc(S(=O)(=O)N2CCN(C)CC2)cn1,6,-4,-3,12,0,-5
CC(=O)Nc1cccc(OC(=O)N2CCOCC2)c1,-4,27*,6,1,1,-4
CCOc1ccc(/C=C(\C#N)C(=O)Nc2cccnc2)cc1,3,1,4,1,1,-4
COc1ccc(C2=NN(C(=O)CSc3nccn3C)C(c3ccco3)C2)cc1 (stereo not drawn),-1,-3,6,3,1,-3
CC(=O)Nc1ccc(S(=O)(=O)NC2=C(N3CCN(Cc4ccccc4)CC3)C(=O)c3ccccc3C2=O)cc1,31*!,0,-9,19,13,-2
COc1ccccc1NC(=O)COC(=O)c1cc(C)oc1C,11,10,1,0,1,4
CC1CCCC(NC(=O)COC(=O)c2cccs2)C1C (stereo not drawn),2,6,-2,5,1,-1
CCCCSc1nc(NCc2ccco2)c2c3c(sc2n1)COC(C)(C)C3,8,-2,3,-1,-2,-1
Cc1ccc(C(O)(CCN2CCCCC2)c2ccccc2)cc1 (stereo not drawn),93*,-17,-21,96*,2,-8
COCCNCCOc1ccccc1-c1ccccc1,-1,2,19*,-11,2,-11
O=C(COC(=O)c1cc2ccccc2cc1O)NCc1ccccc1,-6,1,18*,-8,2,7
O=C1NC[C@@H](CCCCN2C[C@H](Cc3ccccc3)N(CC3CCCCC3)C(=O)C2=O)N(CC2CCCCC2)C1=O,-12,7,-3,3,59*,11
O=C1CC2CCCC(C1)S2=O (stereo not drawn),7,-2,-2,10,1,0
CCN(CC)CCN(C(=O)c1ccc2ccccc2c1)c1nc2ccc(F)cc2s1,-7,18*,1,1,1,-6
Cc1ccc(C(=O)N2CCc3cc4c(cc3C2C)OCCCO4)cc1 (stereo not drawn),0,-16,1,1,6,-6
CC(=O)Nc1cccc(/C(C)=N/Nc2ccc(S(=O)(=O)Nc3ccccc3C(=O)O)cc2[N+](=O)[O-])c1,-13,20*,-3,9,-2,2
SMILES,CHRM4 antagonist,CHRM4 PAM,M5 PAM,M5 antag,M4 ag,CHRM5 agonist
Cc1nc(N)sc1C(=O)N/N=C/c1ccccc1[N+](=O)[O-],-11,22*,12,-11,3,1
Cc1cc(C)c(N(CC(=O)NCc2ccccc2)C(=O)c2csnn2)c(C)c1,-17,-1,23*,-14,2,2
Cc1ccc(C(=O)Sc2cccccc2=O)cc1,57*,-8,-7,42*,8,3
COC(=O)CNC(=O)CNC(=O)Nc1ccccc1,6,3,9,2,-1,-3
CN(CCc1ccccc1)C(=O)CCc1nnc(Cc2ccc3c(c2)OCO3)o1,-2,-3,-10,5,2,-5
Cc1ccc2c(c1)cc1c(=O)n(CC(=O)N(C)c3ccccc3)nc(C)n12,3,16*,5,-12,2,1
COCCN1C(=O)C(CC(=O)Nc2ccc(C(C)=O)cc2)SC1=Nc1ccccc1 (stereo not drawn),0,-2,-12,29*!,12,-1
Cc1ccc(-c2c[n+](CC(=O)Nc3c(C)cccc3C)c3n2CCC3)cc1,2,-9,16,-15,0,-1
CCCCNC1c2ccccc2C(=O)N1Cc1ccccc1 (stereo not drawn),3,-4,-3,8,3,-3
Cc1ccc(Nc2nc(NCc3ccccc3)nc3ccsc23)c(C)c1,57*,-15,-23,32*,39*,12
C=CCC[C@@H](Cc1ccc(F)cc1)C(=O)OC[C@H]1CCCN1C(=O)[C@@H](CC=C)CC(=O)N[C@H](CO)Cc1ccccc1,31*,-11,-19,6,19,3
CCOC(=O)Nc1ccc2c(c1)N(C(=O)CN(CC)CC)c1ccccc1CC2,32*,-12,-26,3,-1,-27
CC#CC[N+](C)(C)CCCCCCCCCCCC,27*,-20,-22,13,0,-11
O=C(COC(=O)c1ccco1)NCCNC(=O)COC(=O)c1ccco1,14,19*,8,6,0,-1
O=C(CSc1nnnn1C1CC2CCC1C2)Nc1ccnc2ccccc12 (stereo not drawn),25,-16,-16,32*,15,10
CC1CCc2sc(C(=O)N(C)CC(=O)Nc3ccc(N4CCOCC4)cc3)cc2C1 (stereo not drawn),0,3,2,1,0,-4
CC1=CN(S(=O)(=O)c2ccc(C)cc2)C[C@@H]2c3ccccc3N(S(=O)(=O)c3ccc(C)cc3)[C@H]12,6,-5,-3,8,-1,1
COc1cccc(C(=O)c2ccncc2C(=O)O)c1OC,5,1,5,-1,0,0
COc1ccc(/C=C2\CN(Cc3ccccc3)C/C(=C\c3ccc(OC)c(O)c3)C2=O)cc1O,24,-18,-11,27*,24,2
CCOC(=O)[C@]12CCCC=C1N(Cc1ccco1)C(=O)[C@H](CC(=O)N1CCN(C(=O)c3ccco3)CC1)C2,-3,24*,5,-3,-2,6
Cc1cc(NC(=O)c2cc3ccccc3o2)ccc1NC(=O)c1ccccc1,-8,-5,-5,6,10,-3
